ATG4B inhibitor = ATG4B (human) cysteine protease inhibition; Q9Y4P1; ATG4B cleavage of LC3-PLA2, NBD-HPC fluorescence, 1 h; inhibition, % at 8.33 µM; 340,000 tested, 0.51% active; AID 504462; in the data active = inhibition above about 40%
Rin1 Abl inh = inhibitors of human Rin1-Abl protein interaction. P00519+Q13671. TR-FRET Rin1/Abl binding, biochemical. inhibition, % at 7.35 µM. 360,000 tested, 0.4% active. AID 588664; in the data active = inhibition above about 5%, passing the limit was not always enough
UCH37 inh = blocks the human deubiquitinase UCH37; inhibition, % (no concentration beside the values); Q9Y5K5; 330,000 tested, 0.33% active; purified proteasome/UCH37, Ub-AMC cleavage fluorescence;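 active = mean inhibition over replicate wells above about 20%, limit read from the data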;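 also: 0% = compound-free wells with enzyme and 100% = wells lacking proteasome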
Target sequence (Q9Y5K5 whole entry, looked up): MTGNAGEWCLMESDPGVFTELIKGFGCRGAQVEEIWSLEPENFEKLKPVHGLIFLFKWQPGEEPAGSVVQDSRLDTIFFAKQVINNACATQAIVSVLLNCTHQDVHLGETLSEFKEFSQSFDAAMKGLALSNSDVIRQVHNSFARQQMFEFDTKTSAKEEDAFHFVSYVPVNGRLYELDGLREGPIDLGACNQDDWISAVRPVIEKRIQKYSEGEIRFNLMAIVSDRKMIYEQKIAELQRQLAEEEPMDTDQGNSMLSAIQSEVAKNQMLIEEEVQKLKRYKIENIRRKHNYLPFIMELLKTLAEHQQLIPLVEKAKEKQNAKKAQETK
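Reagent: Ub-AMC substrate; assay system: Proteasome-associated human UCH37 deubiquitinase; controls: no-proteasome and no-compound wells; read-out: % inhibition of Ub-AMC cleavage fluorescence; timing: 30 min preincubation with enzyme, 25 min cleavage at room temperature; signal: AMC fluorescence from Ub-AMC cleavage, excitation 355 nm, emission 460 nm; buffer or medium: Tris-HCl pH 7.4 plus ovalbumin, ATP-MgCl2, DTT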
Tb MetRS inh = Trypanosoma brucei MetRS inhibition; inhibition, % at 11.9 µM; 360,000 tested, 0.4% active; purified T. brucei MetRS, ATP depletion, Kinase-Glo luminescence;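 active = inhibition above a per-plate cutoff of the control wells' mean inhibition plus 3 SD, cut at about 5.5% in these data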;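 also: 0% = DMSO wells median and 100% = median of wells with control inhibitor compound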
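Material: T. brucei methionyl-tRNA synthetase, purified; reagent: substrates ATP, L-methionine and bulk Escherichia coli tRNA; dosing: 11.9 µM single point; timing: 15 min plus 2 h at 25 °C; detection: luminescence of leftover ATP; evaluation: % inhibition; control set: DMSO-only wells as low control; replicates: singlicate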
TbMetRS confirm = Trypanosoma brucei MetRS inhibition confirmed. shares compounds with Tb MetRS inh. inhibition, % at 11.9 µM. 1,400 tested, 93% active. T. brucei MetRS enzyme, luminescence (ATP depletion); in the data active = inhibition above about 7%
Jurkat tox = counter-screen for T. brucei MetRS inhibitors: Jurkat cell cytotoxicity; shares compounds with Tb MetRS inh; Jurkat cells viability, ATP luminescence; inhibition, % at 8.3 µM; 1,400 tested, 12% active; in the data active = inhibition above about 15%;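 also: 0% = vehicle and 100% = reference inhibitor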
Tb MetRS inh FP = orthogonal test for Trypanosoma brucei MetRS inhibitors; 1,400 tested, 44% active; inhibition, % at 11.9 µM; AID 651607; purified T. brucei MetRS, fluorescence polarization; shares compounds with Tb MetRS inh; in the data active = inhibition above about 17%;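 also: 0% = vehicle wells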
* = called active by the depositor. A selection: hits, their analogues and other compounds. The true share with any hit is near 1.4%.

Results for COc1ccc(-n2cc(CNCC3CCOCC3)c(-c3cccc(F)c3)n2)cc1 ?
ATG4B inhibitor: 2; Rin1 Abl inh: 3; UCH37 inh: 1; Tb MetRS inh: 1

Results for O=C(/C=C/c1ccccc1)Nc1ccc2c(c1)C(=O)NC2=O ?
ATG4B inhibitor: -2; Rin1 Abl inh: -3; Tb MetRS inh: 0

How did S=C(NCc1ccncc1)Nc1cc(Cl)cc(Cl)c1 do in these assays?
ATG4B inhibitor: 12; Rin1 Abl inh: 1; UCH37 inh: 0; Tb MetRS inh: 10*; TbMetRS confirm: 23*; Jurkat tox: 0; Tb MetRS inh FP: 13

How did C[C@H](CO)N1C[C@H](C)[C@@H](CN(C)S(=O)(=O)c2ccccc2)Oc2c(NC(=O)Nc3ccccc3)cccc2C1=O do in these assays?
Rin1 Abl inh: 0; UCH37 inh: 1; Tb MetRS inh: 16*; TbMetRS confirm: 35*; Jurkat tox: -3; Tb MetRS inh FP: 10

Results for COc1cccc(NC(=O)CN(C)CC(=O)Nc2ccc(Br)cc2)c1 ?
ATG4B inhibitor: -9; Rin1 Abl inh: 1; UCH37 inh: 0; Tb MetRS inh: 11*; TbMetRS confirm: 20*; Jurkat tox: 3; Tb MetRS inh FP: 23*

What do the screens show for `Cc1cccc(/C=C(\C(=O)C(=O)O)c2ccc3ccccc3n2)c1`?
ATG4B inhibitor: 1; Rin1 Abl inh: 1; UCH37 inh: -29; Tb MetRS inh: -1

What do the screens show for `COc1ccc(Nc2nnc(SCC(=O)N(CC(C)C)C3CCS(=O)(=O)C3)s2)cc1` (stereo not given)?
Rin1 Abl inh: -4; Tb MetRS inh: 11*; TbMetRS confirm: 29*; Jurkat tox: 9; Tb MetRS inh FP: 18*

Results for CN1CCN(C(CNC(=O)Nc2ccc(Cl)cc2)c2ccc(F)cc2)CC1 (stereo not given) ?
ATG4B inhibitor: 18; Rin1 Abl inh: -1; UCH37 inh: 3; Tb MetRS inh: 28*; TbMetRS confirm: 52*; Jurkat tox: 9; Tb MetRS inh FP: 29*

How did O=C(NNS(=O)(=O)c1ccccc1[N+](=O)[O-])c1cc2ccccc2cc1O do in these assays?
ATG4B inhibitor: -17; Rin1 Abl inh: 0; UCH37 inh: 5; Tb MetRS inh: 34*; TbMetRS confirm: 49*; Jurkat tox: 2; Tb MetRS inh FP: 24*

What do the screens show for `O=C(NCCc1c[nH]c2ccccc12)OCCCCOC(=O)NCCc1c[nH]c2ccccc12`?
ATG4B inhibitor: -18; Rin1 Abl inh: 0; UCH37 inh: 1; Tb MetRS inh: 0

Results for CCCCn1c(N)c(N(CC(C)C)C(=O)Cn2c(=O)oc3ccccc32)c(=O)[nH]c1=O ?
ATG4B inhibitor: -6; Rin1 Abl inh: 1; UCH37 inh: 0; Tb MetRS inh: 0

How did CC(C)(C)n1nnnc1C(c1cc2ccccc2o1)N(Cc1ccccc1)Cc1ccccc1 (stereo not given) do in these assays?
Tb MetRS inh: -1

How did C#CCOCCOCCOCCNc1nc(N2CCN(C(=O)C([C@@H](C)O)n3cc([C@@H](N)CCCCN)nn3)CC2)nc(N2CCN(C(=O)[C@H](CCCCN)n3cc([C@@H](N)CC(N)=O)nn3)CC2)n1 (stereo not given in full) do in these assays?
ATG4B inhibitor: -7; Rin1 Abl inh: 0; UCH37 inh: 4; Tb MetRS inh: 0

Results for CCCCCN1CC(O)=C(c2nc3ccccc3[nH]2)C1=N ?
ATG4B inhibitor: 4; Rin1 Abl inh: -5; UCH37 inh: 4; Tb MetRS inh: -1

What do the screens show for `C=CCOC(=O)N1CCC2CC1c1c(-c3ccc(C(F)(F)F)cc3)cccc12` (stereo not given)?
Rin1 Abl inh: 0; Tb MetRS inh: 0

How did O=C(CSc1nnc(Nc2ccccc2)s1)NC1CCS(=O)(=O)C1 (stereo not given) do in these assays?
ATG4B inhibitor: 5; Rin1 Abl inh: 1; UCH37 inh: 2; Tb MetRS inh: 9.4*; TbMetRS confirm: 27*; Jurkat tox: 0; Tb MetRS inh FP: 9

How did O=C(NCc1cc(Cl)cc(Cl)c1)c1ccc2sc([C@@H]3O[C@H](CO)[C@H](O)[C@H](O)[C@H]3O)nc2c1 do in these assays?
Rin1 Abl inh: 5; Tb MetRS inh: 18*; TbMetRS confirm: 51*; Jurkat tox: -3; Tb MetRS inh FP: 27*

How did CN(C)c1cc(NC(=O)CNC(C)(C)C)c2ccccc2n1 do in these assays?
ATG4B inhibitor: -12; Rin1 Abl inh: 2; UCH37 inh: -42; Tb MetRS inh: 4
